Assay results pooled from the literature.
Lines come from different studies, so protocols differ.
ESR1: Estrogen receptor (ESR1, Homo sapiens, UniProt P03372)
AChE: AChE (Phlebotomus papatasi, UniProt M1F887)
M-phase phosphoprotein 8 chromodomain: M-phase phosphoprotein 8, chromodomain (Homo sapiens, UniProt Q99549)

Structure (SMILES)	target	observed	action	method	quantity	value
Clc1ccc(Cl)c(-c2ccccc2Cl)c1	ESR1	reporter gene	agonist	luciferase	EC50	9 µM
COc1cc2c3cc1Oc1cc(ccc1O)C[C@@H]1c4c(cc(OC)c(O)c4Oc4ccc(cc4)C[C@@H]3N(C)CC2)CC[N+]1(C)C	AChE	enzyme activity	inhibitor	–	IC50	38.9 µM
CCN(CCCC[C@H](NC(=O)[C@H](CC(C)C)NC(=O)[C@H](C)NC(=O)[C@H](Cc1ccccc1)NC(=O)c1ccoc1)C(=O)N[C@@H](CO)C(N)=O)C(C)C	M-phase phosphoprotein 8 chromodomain	cell-free assay	–	TR-FRET	IC50	1.2 µM
CCCCCNC(=N)N/N=C/c1c[nH]c2ccc(OC)cc12	5-hydroxytryptamine receptor 1A (HTR1A, Homo sapiens, UniProt P08908)	calcium signal	agonist	fluorescence	EC50	18 µM
CCN(CCCC[C@H](NC(=O)[C@H](CC(C)C)NC(=O)[C@H](C)NC(=O)[C@H](Cc1cccnc1)NC(=O)c1cccnc1)C(=O)N[C@@H](CO)C(N)=O)C(C)C	M-phase phosphoprotein 8 chromodomain	cell-free assay	–	TR-FRET	IC50	1.8 µM
Cc1cc(O)cc(C)c1C[C@H](N)C(=O)N[C@H](C)C(=O)NCC(=O)N[C@@H](Cc1ccc(Cl)cc1)C(=O)N(C)CCC[C@@]1(c2ccc(F)cc2)OCc2cc(C#N)ccc21	Alpha-2C adrenergic receptor (ADRA2C, Homo sapiens, UniProt P18825)	ligand displacement	–	radioligand	Ki	0.24 µM
CCN(CCCC[C@H](NC(=O)[C@H](Cc1ccc(OC)c(OC)c1)NC(=O)[C@H](C)NC(=O)[C@H](Cc1ccccc1)NC(=O)c1cccnc1)C(=O)N[C@@H](CO)C(N)=O)C(C)C	M-phase phosphoprotein 8 chromodomain	cell-free assay	–	TR-FRET	IC50	1.9 µM
O=c1c2ccccc2[se]n1-c1ccccc1	Leucine-rich repeat serine/threonine-protein kinase 2 (LRRK2, Homo sapiens, UniProt Q5S007, G2019S)	enzyme activity	inhibitor	radiometric	IC50	1.86 µM
C[C@H]1CCC[C@H](O)CCC/C=C/c2cc(O)cc(O)c2C(=O)O1	ESR1	reporter gene	agonist	luciferase	EC50	0.00013 µM
CC[N+](C)(C)c1cccc(O)c1	AChE	enzyme activity	inhibitor	–	IC50	1.18 µM
Oc1ccc(-c2cc(Cl)ccc2Cl)c(Cl)c1	ESR1	reporter gene	agonist	luciferase	EC50	0.2 µM
N[C@@H](Cc1ccc(O)cc1)C(=O)O	Iodotyrosine deiodinase (Haliscomenobacter hydrossis, UniProt F4KU78)	binding	–	fluorescence	Kd	> 1200 µM
Clc1ccc(-c2ccc(Cl)cc2Cl)cc1	ESR1	reporter gene	agonist	luciferase	EC50	27 µM
CCN(CCCC[C@H](NC(=O)[C@H](CC(C)C)NC(=O)[C@H](C)NC(=O)[C@H](Cc1c(F)c(F)c(F)c(F)c1F)NC(=O)c1cccnc1)C(=O)N[C@@H](CO)C(N)=O)C(C)C	M-phase phosphoprotein 8 chromodomain	cell-free assay	–	TR-FRET	IC50	1.6 µM
